ChEMBL document CHEMBL1799921, “3-(1,3,4-Thiadiazole-2-yl)quinoline derivatives: synthesis, characterization and anti-microbial activity” (Eur J Med Chem, 2011)
In brackets after ≈: the same amount, converted by molar mass.

How the values were obtained:
Streptococcus pyogenes [1] = experiment: Antibacterial activity against Streptococcus pyogenes measured at MIC after 18 hrs by halo zone test; assay type: functional
Summary of the method: (§1)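 Disk diffusion. Strains subcultured 18 h at 37 °C in BHI, then suspended in saline by McFarland to about 10⁵ CFU/mL. Suspension mixed 1:1 with antibiotic agar at 40 °C and plated. 6.0 mm paper disks loaded with dilutions from a DMSO stock (1 mg per 100 of DMSO). Incubated 18 h at 36 °C. Inhibition zone (mm) measured at the MIC. Amoxicillin and DMSO disks as controls.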

Salmonella typhimurium [2] = experiment: Antibacterial activity against Salmonella Typhimurium measured at MIC after 18 hrs by halo zone test; assay type: functional, Salmonella enterica subsp. enterica serovar Typhimurium; summary of the method: as §1
Escherichia coli [3] = experiment: Antibacterial activity against Escherichia coli measured at MIC after 18 hrs by halo zone test; assay type: functional; summary of the method: as §1
Staphylococcus aureus [4] = experiment: Antibacterial activity against Staphylococcus aureus after 18 hrs by macro-dilution test; assay type: functional
Summary of the method: (§2)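 Tube macro-dilution. Compounds in DMSO serially diluted to final […]. 24 h old inoculum added to each tube. Standard inoculum […]. Incubated 18 h at 37 °C. MIC is the lowest concentration with no visible growth, read visually. DMSO negative and amoxicillin positive controls.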

Streptococcus pyogenes [5] = experiment: Antibacterial activity against Streptococcus pyogenes after 18 hrs by macro-dilution test; assay type: functional; summary of the method: as §2
Salmonella typhimurium [6] = experiment: Antibacterial activity against Salmonella Typhimurium after 18 hrs by macro-dilution test; assay type: functional, Salmonella enterica subsp. enterica serovar Typhimurium; settings: Salmonella enterica; summary of the method: as §2
Escherichia coli [7] = experiment: Antibacterial activity against Escherichia coli after 18 hrs by macro-dilution test; assay type: functional; summary of the method: as §2
Staphylococcus aureus [8] = experiment: Antibacterial activity against Staphylococcus aureus measured at MIC after 18 hrs by halo zone test; assay type: functional; summary of the method: as §1

In the case of `S=C(N/N=C/c1cc2cccc(Cl)c2nc1Cl)NC1CCCCCCC1`, the “inhibition zone (IZ)” value (Streptococcus pyogenes [1]) is reported as 17.54 mm, the “inhibition zone (IZ)” value (Salmonella typhimurium [2]) is reported as 17.54 mm and the “inhibition zone (IZ)” value (Escherichia coli [3]) is reported as 17.62 mm. For the same molecule, the MIC (Staphylococcus aureus [4]) was 256 µg/mL (≈ 625 µM), the MIC (Streptococcus pyogenes [5]) was 256 µg/mL (≈ 625 µM) and the MIC (Salmonella typhimurium [6]) was 256 µg/mL (≈ 625 µM). The MIC (Escherichia coli [7]) was 128 µg/mL (≈ 313 µM).
For `Fc1ccc(F)c(NC(=S)N/N=C/c2cc3ccccc3nc2Cl)c1`, the “inhibition zone (IZ)” value (Staphylococcus aureus [8]) was 16.75 mm, the “inhibition zone (IZ)” value (Streptococcus pyogenes [1]) was 14.07 mm and the “inhibition zone (IZ)” value (Salmonella typhimurium [2]) was 11.56 mm. The “inhibition zone (IZ)” value (Escherichia coli [3]) was 10.13 mm, the MIC (Staphylococcus aureus [4]) was 32 µg/mL (≈ 84.9 µM) and the MIC (Streptococcus pyogenes [5]) was 64 µg/mL (≈ 170 µM). For the same molecule, the MIC (Salmonella typhimurium [6]) was 32 µg/mL (≈ 84.9 µM) and the MIC (Escherichia coli [7]) was 64 µg/mL (≈ 170 µM).
For `Cc1ccc(NC(=S)N/N=C/c2cc3ccccc3nc2Cl)cc1`, the “inhibition zone (IZ)” value (Staphylococcus aureus [8]) was 17.93 mm, the “inhibition zone (IZ)” value (Streptococcus pyogenes [1]) was 17.43 mm and the “inhibition zone (IZ)” value (Salmonella typhimurium [2]) was 18.02 mm. For the same molecule, the “inhibition zone (IZ)” value (Escherichia coli [3]) was 16.65 mm, the MIC (Staphylococcus aureus [4]) was 32 µg/mL (≈ 90.2 µM) and the MIC (Streptococcus pyogenes [5]) was 32 µg/mL (≈ 90.2 µM). The MIC (Salmonella typhimurium [6]) was 64 µg/mL (≈ 180 µM) and the MIC (Escherichia coli [7]) was 64 µg/mL (≈ 180 µM).
With `O=[N+]([O-])c1ccc(NC(=S)N/N=C/c2cc3ccccc3nc2Cl)cc1` the “inhibition zone (IZ)” value (Staphylococcus aureus [8]) was 13.46 mm, the “inhibition zone (IZ)” value (Streptococcus pyogenes [1]) was 12.25 mm and the “inhibition zone (IZ)” value (Escherichia coli [3]) was 13.27 mm. It also gave an MIC (Staphylococcus aureus [4]) of 64 µg/mL (≈ 166 µM), an MIC (Streptococcus pyogenes [5]) of 64 µg/mL (≈ 166 µM) and an MIC (Salmonella typhimurium [6]) of 256 µg/mL (≈ 663 µM). It also gave an MIC (Escherichia coli [7]) of 32 µg/mL (≈ 82.9 µM).
For `Cc1cccc2cc(/C=N/NC(N)=S)c(Cl)nc12`, the “inhibition zone (IZ)” value (Staphylococcus aureus [8]) was 12.76 mm, the “inhibition zone (IZ)” value (Streptococcus pyogenes [1]) was 17.1 mm and the “inhibition zone (IZ)” value (Salmonella typhimurium [2]) was 18.02 mm. The MIC (Staphylococcus aureus [4]) was 64 µg/mL (≈ 230 µM), the MIC (Streptococcus pyogenes [5]) was 128 µg/mL (≈ 459 µM) and the MIC (Salmonella typhimurium [6]) was 256 µg/mL (≈ 918 µM). For the same molecule, the MIC (Escherichia coli [7]) was 256 µg/mL (≈ 918 µM).
`Cc1cccc2cc(/C=N/NC(=S)NC3CCCC3)c(Cl)nc12` was tested, and the “inhibition zone (IZ)” value (Staphylococcus aureus [8]) was 20.04 mm, the “inhibition zone (IZ)” value (Streptococcus pyogenes [1]) was 18.71 mm and the “inhibition zone (IZ)” value (Salmonella typhimurium [2]) was 17.44 mm. The “inhibition zone (IZ)” value (Escherichia coli [3]) was 16.97 mm, the MIC (Staphylococcus aureus [4]) was 256 µg/mL (≈ 738 µM) and the MIC (Streptococcus pyogenes [5]) was 256 µg/mL (≈ 738 µM). For the same molecule, the MIC (Salmonella typhimurium [6]) was 256 µg/mL (≈ 738 µM) and the MIC (Escherichia coli [7]) was 256 µg/mL (≈ 738 µM).
For `Cc1cccc2cc(/C=N/NC(=S)NC3CCCCC3)c(Cl)nc12`, the “inhibition zone (IZ)” value (Staphylococcus aureus [8]) was 12.75 mm, the “inhibition zone (IZ)” value (Streptococcus pyogenes [1]) was 11.08 mm and the “inhibition zone (IZ)” value (Salmonella typhimurium [2]) was 15.66 mm. The “inhibition zone (IZ)” value (Escherichia coli [3]) was 21.27 mm, the MIC (Staphylococcus aureus [4]) was 128 µg/mL (≈ 355 µM) and the MIC (Streptococcus pyogenes [5]) was 256 µg/mL (≈ 709 µM). It also gave an MIC (Salmonella typhimurium [6]) of 256 µg/mL (≈ 709 µM) and an MIC (Escherichia coli [7]) of 128 µg/mL (≈ 355 µM).
In the case of `Cc1cccc2cc(/C=N/NC(=S)NC3CCCCCCC3)c(Cl)nc12`, the “inhibition zone (IZ)” value (Staphylococcus aureus [8]) is reported as 15.78 mm, the “inhibition zone (IZ)” value (Streptococcus pyogenes [1]) is reported as 14.45 mm and the “inhibition zone (IZ)” value (Salmonella typhimurium [2]) is reported as 22.51 mm. For the same molecule, the “inhibition zone (IZ)” value (Escherichia coli [3]) was 16.61 mm, the MIC (Staphylococcus aureus [4]) was 256 µg/mL (≈ 658 µM) and the MIC (Streptococcus pyogenes [5]) was 128 µg/mL (≈ 329 µM). It also gave an MIC (Salmonella typhimurium [6]) of 128 µg/mL (≈ 329 µM) and an MIC (Escherichia coli [7]) of 256 µg/mL (≈ 658 µM).
With `Cc1ccccc1NC(=S)N/N=C/c1cc2cccc(C)c2nc1Cl` the “inhibition zone (IZ)” value (Staphylococcus aureus [8]) was 14.8 mm, the “inhibition zone (IZ)” value (Streptococcus pyogenes [1]) was 18.81 mm and the “inhibition zone (IZ)” value (Salmonella typhimurium [2]) was 13.94 mm. The “inhibition zone (IZ)” value (Escherichia coli [3]) was 15.17 mm, the MIC (Staphylococcus aureus [4]) was 32 µg/mL (≈ 86.7 µM) and the MIC (Streptococcus pyogenes [5]) was 64 µg/mL (≈ 173 µM). For the same molecule, the MIC (Salmonella typhimurium [6]) was 32 µg/mL (≈ 86.7 µM) and the MIC (Escherichia coli [7]) was 64 µg/mL (≈ 173 µM).
In the case of `Cc1ccc(NC(=S)N/N=C/c2cc3cccc(C)c3nc2Cl)cc1`, the “inhibition zone (IZ)” value (Staphylococcus aureus [8]) is reported as 19.24 mm, the “inhibition zone (IZ)” value (Streptococcus pyogenes [1]) is reported as 17.65 mm and the “inhibition zone (IZ)” value (Salmonella typhimurium [2]) is reported as 17.18 mm. For the same molecule, the “inhibition zone (IZ)” value (Escherichia coli [3]) was 18.67 mm, the MIC (Staphylococcus aureus [4]) was 32 µg/mL (≈ 86.7 µM) and the MIC (Streptococcus pyogenes [5]) was 64 µg/mL (≈ 173 µM). It also gave an MIC (Salmonella typhimurium [6]) of 32 µg/mL (≈ 86.7 µM) and an MIC (Escherichia coli [7]) of 64 µg/mL (≈ 173 µM).
`Cc1cccc2cc(/C=N/NC(=S)Nc3ccc([N+](=O)[O-])cc3)c(Cl)nc12` was tested, and the “inhibition zone (IZ)” value (Staphylococcus aureus [8]) was 17.31 mm, the “inhibition zone (IZ)” value (Streptococcus pyogenes [1]) was 13.27 mm and the “inhibition zone (IZ)” value (Salmonella typhimurium [2]) was 14.23 mm. For the same molecule, the “inhibition zone (IZ)” value (Escherichia coli [3]) was 17.48 mm, the MIC (Staphylococcus aureus [4]) was 64 µg/mL (≈ 160 µM) and the MIC (Streptococcus pyogenes [5]) was 32 µg/mL (≈ 80 µM). For the same molecule, the MIC (Salmonella typhimurium [6]) was 64 µg/mL (≈ 160 µM) and the MIC (Escherichia coli [7]) was 32 µg/mL (≈ 80 µM).
In the case of `CC(=O)NC1=NN(C(C)=O)C(c2cc3cccc(Cl)c3nc2Cl)S1` (configuration not stated), the “inhibition zone (IZ)” value (Staphylococcus aureus [8]) is reported as 18.13 mm, the “inhibition zone (IZ)” value (Streptococcus pyogenes [1]) is reported as 19.91 mm and the “inhibition zone (IZ)” value (Salmonella typhimurium [2]) is reported as 17.27 mm. The “inhibition zone (IZ)” value (Escherichia coli [3]) was 16.72 mm, the MIC (Staphylococcus aureus [4]) was 64 µg/mL (≈ 167 µM) and the MIC (Streptococcus pyogenes [5]) was 64 µg/mL (≈ 167 µM). It also gave an MIC (Salmonella typhimurium [6]) of 64 µg/mL (≈ 167 µM) and an MIC (Escherichia coli [7]) of 64 µg/mL (≈ 167 µM).
`CC(=O)N1N=C(N(C(C)=O)C2CCCC2)SC1c1cc2cccc(Cl)c2nc1Cl` (configuration not stated) was tested, and the “inhibition zone (IZ)” value (Staphylococcus aureus [8]) was 18.03 mm, the “inhibition zone (IZ)” value (Streptococcus pyogenes [1]) was 14.15 mm and the “inhibition zone (IZ)” value (Salmonella typhimurium [2]) was 15.17 mm. The “inhibition zone (IZ)” value (Escherichia coli [3]) was 18.18 mm, the MIC (Staphylococcus aureus [4]) was 64 µg/mL (≈ 142 µM) and the MIC (Streptococcus pyogenes [5]) was 64 µg/mL (≈ 142 µM). The MIC (Salmonella typhimurium [6]) was 128 µg/mL (≈ 284 µM) and the MIC (Escherichia coli [7]) was 128 µg/mL (≈ 284 µM).
`CC(=O)N1N=C(N(C(C)=O)C2CCCCC2)SC1c1cc2cccc(Cl)c2nc1Cl` (configuration not stated) was tested, and the “inhibition zone (IZ)” value (Staphylococcus aureus [8]) was 17.39 mm, the “inhibition zone (IZ)” value (Streptococcus pyogenes [1]) was 17.73 mm and the “inhibition zone (IZ)” value (Salmonella typhimurium [2]) was 16.72 mm. The “inhibition zone (IZ)” value (Escherichia coli [3]) was 15.23 mm, the MIC (Staphylococcus aureus [4]) was 64 µg/mL (≈ 138 µM) and the MIC (Streptococcus pyogenes [5]) was 128 µg/mL (≈ 275 µM). It also gave an MIC (Salmonella typhimurium [6]) of 256 µg/mL (≈ 550 µM) and an MIC (Escherichia coli [7]) of 128 µg/mL (≈ 275 µM).
In the case of `CC(=O)N1N=C(N(C(C)=O)C2CCCCCCC2)SC1c1cc2cccc(Cl)c2nc1Cl` (configuration not stated), the “inhibition zone (IZ)” value (Staphylococcus aureus [8]) is reported as 17.62 mm, the “inhibition zone (IZ)” value (Streptococcus pyogenes [1]) is reported as 17.94 mm and the “inhibition zone (IZ)” value (Salmonella typhimurium [2]) is reported as 18.54 mm. The “inhibition zone (IZ)” value (Escherichia coli [3]) was 16.36 mm, the MIC (Staphylococcus aureus [4]) was 64 µg/mL (≈ 130 µM) and the MIC (Streptococcus pyogenes [5]) was 128 µg/mL (≈ 259 µM). For the same molecule, the MIC (Salmonella typhimurium [6]) was 64 µg/mL (≈ 130 µM) and the MIC (Escherichia coli [7]) was 64 µg/mL (≈ 130 µM).
